Data published in ChEMBL document CHEMBL3244414, “Structure-activity relationships among the O-acyl derivatives of leucomycin. Correlation of minimal inhibitory concentrations with binding to Escherichia coli ribosomes” (J Med Chem, 1977).
≈ marks a conversion by molar mass, not a printed value.

Experiments:
Klebsiella pneumoniae = experiment: Antimicrobial activity against Klebsiella pneumoniae ATCC 10031 by agar dilution method; format: functional; conditions: Klebsiella pneumoniae, ATCC 10031; read-out: MIC
How it was run: (§1)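 Read-out is the minimal inhibitory concentration, found by agar dilution against the named strain.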

Bacillus spizizenii = experiment: Antimicrobial activity against Bacillus subtilis ATCC 6633 by agar dilution method; format: functional; conditions: Bacillus spizizenii, ATCC 6633; read-out: MIC; how it was run: as §1
[1] = biological target: Bacterial 70S ribosome (Bacteria) (UniProt P0A7V0+P60723+P0AG67+P0A7R5+P0A7R9+P0A7S3+P0A7S9+P0AG59+P0ADZ4+P0A7T3+P0AG63+P0A7T7+P0A7U3+P0A7U7+P68679+P0A7V3+P0A7V8+P0A7W1+P02358+P02359+P0A7W7+P0A7X3+P0A7J3+P0A7J7+P0AA10+P0ADY3+P02413+P0ADY7+P0AG44+P0C018+P0A7K6+P0A7L0+P0A7L3+P0AG48+P61175+P0ADZ0+P60624+P68919+P0A7L8+P0A7M2+P0A7M6+P60422+P0AG51+P0A7N1+P0A7M9+P0A7N4+P0A7N9+P0A7P5+P0A7Q1+Q2EEQ2+P0A7Q6+P60438+P62399+P0AG55+P0A7K2); experiment: (§2) Displacement of [14C]erythromycin from Escherichia coli ribosomes after 30 mins by scintillation spectrometer analysis
How it was run: (§3)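 NH4Cl-washed E. coli ribosomes with [14C]erythromycin A and varied competitor concentrations in 0.01 M Tris-HCl pH 7.2, 0.1 M KCl, 0.004 M MgCl2, 0.01 M NH4Cl. Incubated 30 min at 24 °C, stopped by dilution in cold Tris/KCl/MgCl2 buffer, membrane-filtered, washed three times, dried, scintillation counted. Reports the concentration giving 50% inhibition of binding.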

Bacterial 70S ribosome = experiment: as §2; how it was run: as §3
Staphylococcus aureus = experiment: Antimicrobial activity against Staphylococcus aureus ATCC 6538P by agar dilution method; format: functional; conditions: Staphylococcus aureus, ATCC 6538P; read-out: MIC; how it was run: as §1

| SMILES | MIC (Klebsiella pneumoniae) | MIC (Bacillus spizizenii) | pK50 [1] | IC50 (Bacterial 70S ribosome) | MIC (Staphylococcus aureus) |
| --- | --- | --- | --- | --- | --- |
| CCCC(=O)O[C@H]1[C@H](C)O[C@@H](O[C@H]2[C@H](N(C)C)[C@@H](OC(=O)CCCC(=O)O)[C@H](O[C@H]3[C@@H](CC=O)C[C@@H](C)[C@@H](O)/C=C/C=C/C[C@@H](C)OC(=O)C[C@@H](O)[C@@H]3OC)O[C@@H]2C)C[C@@]1(C)O | 25 µg/mL (≈ 28.2 µM) | 0.8 µg/mL (≈ 0.903 µM) | 5 | 9300 nM | 0.8 µg/mL (≈ 0.903 µM) |
| CO[C@@H]1[C@@H](O[C@@H]2O[C@H](C)[C@@H](O[C@H]3C[C@@](C)(O)[C@@H](OC(=O)CC(C)C)[C@H](C)O3)[C@H](N(C)C)[C@H]2O)[C@@H](CC=O)C[C@@H](C)[C@@H](OC(C)=O)/C=C/C=C/C[C@@H](C)OC(=O)C[C@H]1OC(C)=O | 50 µg/mL (≈ 57.5 µM) | 1.6 µg/mL (≈ 1.84 µM) | 5.9 | 1300 nM | 1.6 µg/mL (≈ 1.84 µM) |
| CCCC(=O)O[C@H]1[C@H](C)O[C@@H](O[C@H]2[C@H](N(C)C)[C@@H](O)[C@H](O[C@H]3[C@@H](CC=O)C[C@@H](C)[C@@H](OC(=O)CCl)/C=C/C=C/C[C@@H](C)OC(=O)C[C@@H](O)[C@@H]3OC)O[C@@H]2C)C[C@@]1(C)O | 25 µg/mL (≈ 29.5 µM) | 0.4 µg/mL (≈ 0.471 µM) | 6 | 900 nM | 1.6 µg/mL (≈ 1.89 µM) |
| CCCC(=O)O[C@H]1[C@H](C)O[C@@H](O[C@H]2[C@H](N(C)C)[C@@H](O)[C@H](O[C@H]3[C@@H](CC=O)C[C@@H](C)[C@@H](OC(C)=O)/C=C/C=C/C[C@@H](C)OC(=O)C[C@@H](OC(C)=O)[C@@H]3OC)O[C@@H]2C)C[C@@]1(C)O | 100 µg/mL (≈ 117 µM) | 0.8 µg/mL (≈ 0.935 µM) | 5.7 | 2200 nM | 1.6 µg/mL (≈ 1.87 µM) |
| CCCC(=O)O[C@H]1[C@H](C)O[C@@H](O[C@H]2[C@H](N(C)C)[C@@H](O)[C@H](O[C@H]3[C@@H](CC=O)C[C@@H](C)[C@@H](O)/C=C/C=C/C[C@@H](C)OC(=O)C[C@@H](O)[C@@H]3OC)O[C@@H]2C)C[C@@]1(C)O | 12.5 µg/mL (≈ 16.2 µM) | 0.8 µg/mL (≈ 1.04 µM) | 6 | 1100 nM | 0.4 µg/mL (≈ 0.518 µM) |
| CCCC(=O)O[C@H]1/C=C/C=C/C[C@@H](C)OC(=O)C[C@@H](O)[C@H](OC)[C@@H](O[C@@H]2O[C@H](C)[C@@H](O[C@H]3C[C@@](C)(O)[C@@H](OC(=O)CCC)[C@H](C)O3)[C@H](N(C)C)[C@H]2O)[C@@H](CC=O)C[C@H]1C | 50 µg/mL (≈ 59.4 µM) | 1.6 µg/mL (≈ 1.9 µM) | 6 | 900 nM | 1.6 µg/mL (≈ 1.9 µM) |
| CCC(=O)O[C@H]1[C@H](C)O[C@@H](O[C@H]2[C@H](N(C)C)[C@@H](O)[C@H](O[C@H]3[C@@H](CC=O)C[C@@H](C)[C@@H](O)/C=C/C=C/C[C@@H](C)OC(=O)C[C@@H](OC(C)=O)[C@@H]3OC)O[C@@H]2C)C[C@@]1(C)O | 50 µg/mL (≈ 62.5 µM) | 3.1 µg/mL (≈ 3.88 µM) | 5.7 | 1900 nM | 1.6 µg/mL (≈ 2 µM) |
| CCC(=O)O[C@H]1/C=C/C=C/C[C@@H](C)OC(=O)C[C@@H](OC(C)=O)[C@H](OC)[C@@H](O[C@@H]2O[C@H](C)[C@@H](O[C@H]3C[C@@](C)(O)[C@@H](OC(=O)CC(C)C)[C@H](C)O3)[C@H](N(C)C)[C@H]2O)[C@@H](CC=O)C[C@H]1C | 100 µg/mL (≈ 113 µM) | 0.4 µg/mL (≈ 0.452 µM) | 5.7 | 1900 nM | 3.1 µg/mL (≈ 3.51 µM) |
| CO[C@@H]1[C@@H](O[C@@H]2O[C@H](C)[C@@H](O[C@H]3C[C@@](C)(O)[C@@H](OC(=O)CC(C)C)[C@H](C)O3)[C@H](N(C)C)[C@H]2O)[C@@H](CC=O)C[C@@H](C)[C@@H](OC(=O)CCC(=O)O)/C=C/C=C/C[C@@H](C)OC(=O)C[C@H]1OC(C)=O | 100 µg/mL (≈ 108 µM) | 3.1 µg/mL (≈ 3.34 µM) | 5.5 | 3400 nM | 3.1 µg/mL (≈ 3.34 µM) |
| CO[C@H]1C(O)CC(=O)O[C@H](C)C/C=C/C=C/[C@H](OC(C)=O)[C@H](C)C[C@H](CC=O)[C@@H]1O[C@@H]1O[C@H](C)[C@@H](O[C@H]2C[C@@](C)(O)[C@@H](O)[C@H](C)O2)[C@H](N(C)C)[C@H]1O (single isomer, unassigned) | 100 µg/mL (≈ 134 µM) | 3.1 µg/mL (≈ 4.17 µM) | 5.6 | 2800 nM | 6.3 µg/mL (≈ 8.47 µM) |
